Laboratory results published in publication PMC5768938 (World Journal of Gastroenterology, 2018).
Marks after values point to notes of the source that are not given here.

Experiments:
[1] = test system: FXR; conditions: read-out: FXR EC50; in vitro; cited from earlier work
[2] = test system: TGR5; conditions: read-out: TGR5 EC50; in vitro; cited from earlier work
[3] = test system: ob/ob-NASH mice; assay: Liver histology; format: in vivo; conditions: 16 wk; for Collagen 1a1 (fibrosis) % fractional area, Before treatment / Galectin-3 (inflammation) % fractional area, Before treatment / Lipid (steatosis) % fractional area, Before treatment: baseline biopsy; for Collagen 1a1 (fibrosis) % fractional area, Before treatment / Galectin-3 (inflammation) % fractional area, Before treatment / Lipid (steatosis) % fractional area, Before treatment / Collagen 1a1 (fibrosis) % fractional area, After treatment / Galectin-3 (inflammation) % fractional area, After treatment / Lipid (steatosis) % fractional area, After treatment: mean ± SE
How it was run: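 Biopsy-confirmed ob/ob-NASH mice (AMLN diet; n = 11-12/group, stratified by Col1a1 fibrosis) were dosed orally with vehicle or test compound for 16 wk. Baseline biopsies and terminal left lateral lobe samples were fixed overnight in 4% PFA, paraffin-sectioned at 3 μm, and stained with HE, anti-Col1a1 and anti-galectin-3. Scoring was blinded. Immunoreactive area was expressed as % of parenchymal area after subtracting fat area from adjacent HE sections. Responders had ≥1-point change (χ2 test).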

[4] = LC/MS/MS determination of compound levels in liver and ileum, 14 d dosing; format: in vivo; conditions: 1-30 mg/kg PO, chow-fed C57Bl6 mice
How it was run: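 Chow-fed C57Bl6 mice were dosed PO QD with test compounds at 1-30 mg/kg for 14 d. Weighed liver and ileum were bead-homogenised in 7 volumes of 80/20 ACN/HBSS and centrifuged. Supernatant was dried under nitrogen and reconstituted in 60/40 methanol/10 mmol/L ammonium acetate with 25 nmol/L d5-GCA internal standard, then filtered. Analysis used UHPLC-high-resolution MS in negative ESI with a C18 column at 45 °C and matrix-matched quadratic (1/x) calibration.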

[5] = test system: FXR target genes; assay: Hepatic and ileal FXR target gene expression by RNA sequencing, 14 d dosing; format: in vivo; conditions: 1-30 mg/kg PO, 2 wk, lean C57Bl6 mice, RNAseq
How it was run: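 Lean chow-fed C57Bl6 mice received FXR-agonist test compounds at 1, 3, 10 or 30 mg/kg PO QD for 14 d. Liver and ileum transcriptomes were profiled by RNA sequencing using stranded mRNA libraries on a NextSeq 500. Prototypic FXR target genes were analysed by two-way ANOVA with Bonferroni post-hoc test against untreated (dose 0) animals.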

[6] = 10 mg/kg, subjects achieving > 1 points improvement in score from baseline

With `CC[C@H]1[C@@H](O)[C@@H]2[C@H](CC[C@]3(C)[C@@H]([C@H](C)CCC(=O)O)CC[C@@H]23)[C@@]2(C)CC[C@@H](O)C[C@@H]12` [OCA, obeticholic acid] as the molecule, how does the “Fibrosis stage: No improvement (number of mice)” value ([3]; 10 mg/kg) read?
The value was 10.

And the “Fibrosis stage: With improvement (number of mice)” value ([3]; 10 mg/kg)?
Its value is 2.

And the “NAS: No improvement (number of mice)” value ([3]; 10 mg/kg)?
The value was 8.

What about the “NAS: With improvement (number of mice)” value ([3]; 10 mg/kg) of the same molecule?
Its value is 4.

And the “Collagen 1a1 (fibrosis) % fractional area, Before treatment” value ([3]; 10 mg/kg)?
Its value is 0.9 ± 0.1 % fractional area.

What about the “Galectin-3 (inflammation) % fractional area, Before treatment” value ([3]; 10 mg/kg) of the same molecule?
Its value is 5.5 ± 0.3 % fractional area.

And the “Lipid (steatosis) % fractional area, Before treatment” value ([3]; 10 mg/kg)?
The value was 33.4 ± 0.8 % fractional area.

And the “Collagen 1a1 (fibrosis) % fractional area, After treatment” value ([3]; 10 mg/kg)?
Its value is 9.0 ± 0.6 ^a % fractional area.

And the “Galectin-3 (inflammation) % fractional area, After treatment” value ([3]; 10 mg/kg)?
The value was 5.0 ± 0.2 ^a % fractional area.

And the “Lipid (steatosis) % fractional area, After treatment” value ([3]; 10 mg/kg)?
Its value is 31.8 ± 0.4 % fractional area.

And the “Fibrosis stage: % improving” value [3, 6]?
The value was 17%.

And the “NAS: % improving” value [3, 6]?
Its value is 33%.

And the “Fibrosis stage: No improvement (number of mice)” value ([3]; 30 mg/kg)?
The value was 7.

What about the “Fibrosis stage: With improvement (number of mice)” value ([3]; 30 mg/kg) of the same molecule?
The value was 4.

And the “NAS: No improvement (number of mice)” value ([3]; 30 mg/kg)?
Its value is 0.

And the “NAS: With improvement (number of mice)” value ([3]; 30 mg/kg)?
The value was 11.

What about the “Collagen 1a1 (fibrosis) % fractional area, Before treatment” value ([3]; 30 mg/kg) of the same molecule?
The value was 1.2 ± 0.2 % fractional area.

And the “Galectin-3 (inflammation) % fractional area, Before treatment” value ([3]; 30 mg/kg)?
The value was 5.5 ± 0.4 % fractional area.

What about the “Lipid (steatosis) % fractional area, Before treatment” value ([3]; 30 mg/kg) of the same molecule?
Its value is 32.2 ± 1.1 % fractional area.

And the “Collagen 1a1 (fibrosis) % fractional area, After treatment” value ([3]; 30 mg/kg)?
The value was 8.0 ± 0.7 ^a % fractional area.

What about the “Galectin-3 (inflammation) % fractional area, After treatment” value ([3]; 30 mg/kg) of the same molecule?
The value was 4.0 ± 0.4 ^a % fractional area.

And the “Lipid (steatosis) % fractional area, After treatment” value ([3]; 30 mg/kg)?
The value was 22.7 ± 1.0 ^a % fractional area.

What about the “NAS: % improving” value ([3]; 30 mg/kg, subjects achieving > 1 points improvement in score from baseline) of the same molecule?
Its value is 100% ^a.

What about the “ileal drug concentration compared to the liver” value [4] of the same molecule?
The value was “approximately two-fold”.

What about the “hepatic FXR target gene expression (BSEP, OST, CYP8b1, SHP)” value [5] of the same molecule?
The value was “regulated hepatic FXR genes”.

And the “ileal FXR target gene expression (SHP, FGF-15)” value [5]?
Its value is “more pronounced effects”.
